High-throughput results deposited in PubChem by Broad Institute.
FGF22 binding: binders of human FGF22 protein, primary screen, FGF22 synaptogenesis inhibitor project, biophysical, thermal shift, single point; Fibroblast growth factor 22 (Homo sapiens), Q9HCT0; recombinant FGF22 thermal shift, SYPRO orange fluorescence; percent of sucrose octasulfate shift, DMSO zero; activity (Tm shift, normalised), % at 9.99 µM; 340,000 compounds, 1.5% hits;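 active = mean Tm shift, scaled 0 neutral to 100 positive control, at about 1.3% or above, every replicate too, limit read from the data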
XiGFP reactiv: activators of inactive X chromosome reactivation, primary screen, imaging, XiGFP fibroblasts, GFP high-content imaging, set 2 | 360,000 compounds, 0.055% hits | activation, % at 7.58 µM | XiGFP mouse fibroblasts, % GFP-positive cells imaging, 3 d; cells co-treated with 5-aza-dC sensitizer; scaled so ellipticine positive control = 100% | AID 743238, 2013;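 active = mean normalized replicate activation at least 10% and every replicate at or above 10%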
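System: 68-5-11 XiGFP fibroblast line | Buffer or medium: DMEM containing 5-aza-dC | Compound: Single point | Times: Compounds 3 days, fix/stain 15 min at room temperature | Benchmarks: Positive control ellipticine, 6 µM final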
DENV2 CPE: inhibitors of DENV2 cytopathic effect, primary screen, cell-based, plate reader, single concentration | 350,000 compounds, 1.7% hits | CPE inhibition, % at 9.99 µM | DENV2-infected cells, cytopathic effect rescue; in the data active = CPE inhibition above about 20%, passing the limit was not always enough; tested in BHK-21 cells
FN deposition inh: inhibitors of fibronectin matrix deposition, primary screen, AH1F cells, Alexa488-fibronectin fluorescence, plate reader | AH1F fibroblasts, overnight | inhibition, % at 12.6 µM | 350,000 compounds, 0.086% hits;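 active = mean inhibition across replicates of 30% or more, regardless of how many single replicates reach that level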
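Test system: AH1F fibroblast monolayer depositing Alexa488-labelled fibronectin into matrix. Input: 10000 cells per well. Technique: fluorescence, ex 485 nm, em 525 nm. Buffer or medium: DMEM plus 2% serum, read in PBS. Timing: 1 h cell adhesion before compound, then overnight fibronectin incubation. Compound: single dose, pinned. Read-out basis: inhibition from reduced deposited-fibronectin fluorescence.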
SIRT5 inh: SIRT5 desuccinylase inhibitors, primary screen, biochemical, fluorescence imaging, single point, set 5; inhibition, % at 15 µM; NAD-dependent protein deacylase sirtuin-5, mitochondrial (Homo sapiens), Q9NXA8; 330,000 compounds, 1.1% hits; Purified SirT5, succinyl-peptide AMC, trypsin-coupled fluorescence; in the data active = inhibition above about 15%
Target sequence (Q9NXA8 whole entry, looked up): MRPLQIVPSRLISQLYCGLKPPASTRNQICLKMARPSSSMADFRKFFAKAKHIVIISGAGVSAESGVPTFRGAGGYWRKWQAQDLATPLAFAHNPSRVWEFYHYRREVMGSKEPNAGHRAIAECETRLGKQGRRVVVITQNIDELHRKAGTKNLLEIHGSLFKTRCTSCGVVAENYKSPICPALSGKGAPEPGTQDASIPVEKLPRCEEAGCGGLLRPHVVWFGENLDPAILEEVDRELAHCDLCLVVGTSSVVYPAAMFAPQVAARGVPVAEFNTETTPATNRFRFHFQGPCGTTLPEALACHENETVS
ARNT TACC3 PPI: disruptors of ARNT/TACC3 protein interaction, primary screen, biochemical, AlphaScreen, single concentration | AlphaScreen His-ARNT PAS-B/GST-TACC3 binding, luminescence; TACC3 fragment carries E629A point mutation | inhibition, % at 9.99 µM | 390,000 compounds, 0.66% hits;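 active = mean inhibition of replicates at least 50% and at least half of replicates each reaching 50%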
Large screens that a line does not name were inactive. Most compounds without a hit are left out; they make up all but 3.8% or so of the library.

COc1cccc(NC(=O)C[C@H]2CC[C@H]3[C@@H](COc4ccc(NC(=O)C5CCC5)cc4C(=O)N3C)O2)c1	none (no result: FGF22 binding, DENV2 CPE, SIRT5 inh, ARNT TACC3 PPI)
O=C(Nc1cc(F)ccc1F)N1CC(=O)N2[C@H](CO)[C@@H](c3ccc(C#CC4CCCCC4)cc3)[C@@H]2C1	SIRT5 inh 18 (no result: FN deposition inh, ARNT TACC3 PPI)
CCC(C)Nc1nc(N)c([N+](=O)[O-])c(NCCO)n1 (stereo not given)	DENV2 CPE 94.0
CCNC(=O)COC(=O)CCC(=O)c1cccs1	none (no result: DENV2 CPE)
COc1ccccc1OCC(=O)N/N=C1/C=C(C)CC1	FGF22 binding 43
CCCN(C)C[C@H]1Oc2cc(-c3cccnc3)ccc2S(=O)(=O)N([C@H](C)CO)C[C@H]1C	none (no result: FN deposition inh)
COCC(=O)N(C)C[C@@H]1Oc2ncc(C#Cc3ccc(OC)cc3)cc2C(=O)N([C@@H](C)CO)C[C@H]1C	DENV2 CPE 68 (no result: FN deposition inh)
C[C@@H]1CCCCO[C@H](CN(C)Cc2ccc(C(F)(F)F)cc2)[C@H](C)CN([C@@H](C)CO)C(=O)c2cc(NC(=O)c3ccccc3)ccc2O1	DENV2 CPE 140
C[C@H](CO)N1C[C@H](C)[C@@H](CN(C)C)Oc2ccc(NS(=O)(=O)c3ccc(F)cc3)cc2CC1=O	none (no result: FN deposition inh)
COc1cnc(-c2ccccn2)nc1N(C)C	ARNT TACC3 PPI 74
CN(C)c1ccc2c(c1)[C@@H]1C[C@@H](CC(=O)NCc3cc(F)ccc3F)O[C@H](CO)[C@@H]1O2	ARNT TACC3 PPI active
Cc1noc(C)c1S(=O)(=O)Nc1ccc2c(c1)C(=O)N([C@H](C)CO)C[C@@H](C)[C@@H](CN(C)Cc1ccc(C(=O)O)cc1)OCCCC[C@@H](C)O2	DENV2 CPE 38
CCOCC(=O)Nc1cc(C(=O)NCCc2ccccc2)ccc1Cl	FGF22 binding 11
CCC(C)c1ccc(NC(=O)NCCN2CCCCC2)cc1 (stereo not given)	DENV2 CPE 30 (no result: SIRT5 inh)
C[C@@H]1CCCCO[C@@H](CN(C)C(=O)CCCN(C)C)[C@@H](C)CN([C@H](C)CO)C(=O)c2cc(NS(=O)(=O)c3cccs3)ccc2O1	none (no result: FN deposition inh)
C[C@@H]1CN([C@H](C)CO)C(=O)Cc2cc(NC(=O)Cn3cnnn3)ccc2O[C@@H]1CN(C)Cc1ccc(C(=O)Nc2ccccc2N)cc1	DENV2 CPE 112 (no result: FN deposition inh, ARNT TACC3 PPI)
CCCNC(=O)N1CC2(C1)CN(C(=O)Nc1ccc(F)cc1)[C@H](CO)c1[nH]c3cc(OC)ccc3c12	DENV2 CPE 23 (no result: ARNT TACC3 PPI)
C[C@@H]1CN([C@@H](C)CO)C(=O)c2cccc(NS(=O)(=O)c3cccs3)c2O[C@@H]1CN(C)C(=O)Nc1cccc2ccccc12	DENV2 CPE 43.0
CCOc1ccccc1NC(=O)C1CCN(S(=O)(=O)c2ccc(OC)c(OC)c2)CC1	none (no result: XiGFP reactiv, FN deposition inh, ARNT TACC3 PPI)
Cn1cc(/C=N/n2cnc3scc(-c4ccccc4)c3c2=O)c2ccccc21	none (no result: FGF22 binding, XiGFP reactiv, DENV2 CPE, SIRT5 inh)
CC(=O)C1CN(S(=O)(=O)c2ccc(C)cc2)C(c2ccccc2)CC1C (stereo not given)	DENV2 CPE 39 (no result: ARNT TACC3 PPI)
COC(=O)c1cc2ccsc2n1Cc1ccccc1F	DENV2 CPE 113 (no result: SIRT5 inh)
COc1ccc(C(=O)NNC(=O)c2cccc3ccccc23)cc1	FGF22 binding 44 (no result: SIRT5 inh)
COc1cccc(-c2ccc3c(c2)[C@@H]2[C@@H](CCN2S(=O)(=O)c2cn(C)cn2)[C@@H](CO)N3)c1	DENV2 CPE 35, ARNT TACC3 PPI active
CS(=O)(=O)Nc1ccc2c(c1)[C@@H]1C[C@@H](CC(=O)N3CCOCC3)O[C@@H](CO)[C@@H]1O2	none (no result: ARNT TACC3 PPI)
CCN(CC(=O)Nc1cc(Cl)ccc1C)C(=O)CCOc1ccccc1C	none (no result: FGF22 binding)
Cc1ccc(S(=O)(=O)N2CCCC2CNC(=O)C(=O)NCc2ccc3c(c2)OCO3)cc1 (stereo not given)	FGF22 binding 43.0 (no result: SIRT5 inh, ARNT TACC3 PPI)
